Experimental data published in ChEMBL document CHEMBL1147441, “A new series of potent oxindole inhibitors of CDK2” (Bioorg Med Chem Lett, 2004).
pIC50: −log10 of the molar value. Blank lines part the entries; values can stand above or below the compound they belong to.

Tests used:
SW480 [1] = assay: In vitro inhibition of SW480 (human colon cancer) cell proliferation.; format: functional, cell-based
Summary of the method: (§1)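 MTT-based proliferation assay run on tumour cells. IC50 values were taken from a single experiment.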

MDA-MB-435 = assay: In vitro inhibition of MDA MB 435 (human breast cancer) cell proliferation.; format: functional, cell-based; summary of the method: as §1
[2] = molecular target: Cyclin-dependent kinase 2/cyclin E (Homo sapiens, UniProt P24941); assay: In vitro inhibition of recombinant Cyclin Dependent Kinase-2/Cyclin E.; format: protein-complex assay
SW480 [3] = assay: Percent inhibition of SW480 cell growth in S phase at 270 nm concentration in FACS cell cycle after 16 hr of treatment; format: functional, Homo sapiens
Summary of the method: (§2)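 SW480 cells were exposed to compound for 4, 16 or 24 h. Cells were fixed in 70% ethanol, pelleted for 1 min at 3000g at 25 °C and washed once in PBS. They were then treated with ribonuclease for 15 min at 37 °C and stained with propidium iodide for 30 min at room temperature. Flow cytometry gave the % of cells in G0-G1, S, G2-M and subG0, and the G2/G1 ratio.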

SW480 [4] = assay: Percent inhibition of SW480 cell growth in G2-M phase at 92 nm concentration in FACS cell cycle after 4 hr of treatment; format: functional, Homo sapiens; summary of the method: as §2
SW480 [5] = assay: Percent inhibition of SW480 cell growth in sub G0 phase at 270 nm concentration in FACS cell cycle after 24 h of treatment; format: functional, Homo sapiens; summary of the method: as §2
SW480 [6] = assay: Percent inhibition of SW480 cell growth in sub G0 phase at 0 nm concentration in FACS cell cycle after 24 hr of treatment; format: functional, Homo sapiens; summary of the method: as §2
[7] = Inhibition ratio of G2 and G1 phase cellular fractions of SW480 cells treated with compound at 270 nM concentration at 24 h; format: functional; summary of the method: as §2
SW480 [8] = assay: Percent inhibition of SW480 cell growth in G2-M phase at 270 nm concentration in FACS cell cycle after 4 hr of treatment; format: functional, Homo sapiens; summary of the method: as §2
SW480 [9] = assay: Percent inhibition of SW480 cell growth in sub G0 phase at 92 nm concentration in FACS cell cycle after 16 h of treatment; format: functional, Homo sapiens; summary of the method: as §2
SW480 [10] = assay: Percent inhibition of SW480 cell growth in G2-M phase at 270 nm concentration in FACS cell cycle after 16 hr of treatment; format: functional, Homo sapiens; summary of the method: as §2
SW480 [11] = assay: Percent inhibition of SW480 cell growth in G0-G1 phase at 92 nm concentration in FACS cell cycle after 4 hr of treatment; format: functional, Homo sapiens; summary of the method: as §2
[12] = Inhibition ratio of G2 and G1 phase cellular fractions of SW480 cells treated with compound at 92 nM concentration at 24 h; format: functional; summary of the method: as §2
SW480 [13] = assay: Percent inhibition of SW480 cell growth in G0-G1 phase at 0 nm concentration in FACS cell cycle after 16 hr of treatment; format: functional, Homo sapiens; summary of the method: as §2
SW480 [14] = assay: Percent inhibition of SW480 cell growth in G2-M phase at 0 nm concentration in FACS cell cycle after 4 hr of treatment; format: functional, Homo sapiens; summary of the method: as §2
SW480 [15] = assay: Percent inhibition of SW480 cell growth in S phase at 92 nm concentration in FACS cell cycle after 4 hr of treatment; format: functional, Homo sapiens; summary of the method: as §2
SW480 [16] = assay: Percent inhibition of SW480 cell growth in sub G0 phase at 270 nm concentration in FACS cell cycle after 4 hr of treatment; format: functional, Homo sapiens; summary of the method: as §2
SW480 [17] = assay: Percent inhibition of SW480 cell growth in G0-G1 phase at 270 nm concentration in FACS cell cycle after 24 hr of treatment; format: functional, Homo sapiens; summary of the method: as §2
SW480 [18] = assay: Percent inhibition of SW480 cell growth in G0-G1 phase at 0 nm concentration in FACS cell cycle after 24 hr of treatment; format: functional, Homo sapiens; summary of the method: as §2
[19] = Inhibition ratio of G2 and G1 phase cellular fractions of SW480 cells treated with compound at 92 nM concentration at 4 h; format: functional; summary of the method: as §2
SW480 [20] = assay: Percent inhibition of SW480 cell growth in G0-G1 phase at 92 nm concentration in FACS cell cycle after 24 hr of treatment; format: functional, Homo sapiens; summary of the method: as §2
SW480 [21] = assay: Percent inhibition of SW480 cell growth in S phase at 0 nm concentration in FACS cell cycle after 16 hr of treatment; format: functional, Homo sapiens; summary of the method: as §2
[22] = Inhibition ratio of G2 and G1 phase cellular fractions of SW480 cells treated with compound at 0 nM concentration at 24 h; format: functional; summary of the method: as §2
SW480 [23] = assay: Percent inhibition of SW480 cell growth in G0-G1 phase at 0 nm concentration in FACS cell cycle after 4 hr of treatment; format: functional, Homo sapiens; summary of the method: as §2
SW480 [24] = assay: Percent inhibition of SW480 cell growth in S phase at 92 nm concentration in FACS cell cycle after 16 hr of treatment; format: functional, Homo sapiens; summary of the method: as §2
[25] = Inhibition ratio of G2 and G1 phase cellular fractions of SW480 cells treated with compound at 0 nM concentration at 4 h; format: functional; summary of the method: as §2
SW480 [26] = assay: Percent inhibition of SW480 cell growth in sub G0 phase at 92 nm concentration in FACS cell cycle after 24 hr of treatment; format: functional, Homo sapiens; summary of the method: as §2
SW480 [27] = assay: Percent inhibition of SW480 cell growth in G2-M phase at 92 nm concentration in FACS cell cycle after 16 hr of treatment; format: functional, Homo sapiens; summary of the method: as §2
SW480 [28] = assay: Percent inhibition of SW480 cell growth in sub G0 phase at 0 nm concentration in FACS cell cycle after 4 hr of treatment; format: functional, Homo sapiens; summary of the method: as §2
SW480 [29] = assay: Percent inhibition of SW480 cell growth in G2-M phase at 92 nm concentration in FACS cell cycle after 24 hr of treatment; format: functional, Homo sapiens; summary of the method: as §2
[30] = Inhibition ratio of G2 and G1 phase cellular fractions of SW480 cells treated with compound at 0 nM concentration at 16 h; format: functional; summary of the method: as §2
[31] = Inhibition ratio of G2 and G1 phase cellular fractions of SW480 cells treated with compound at 92 nM concentration at 16 h; format: functional; summary of the method: as §2
[32] = Inhibition ratio of G2 and G1 phase cellular fractions of SW480 cells treated with compound at 270 nM concentration at 4 h; format: functional; summary of the method: as §2
SW480 [33] = assay: Percent inhibition of SW480 cell growth in G2-M phase at 0 nm concentration in FACS cell cycle after 24 hr of treatment; format: functional, Homo sapiens; summary of the method: as §2
SW480 [34] = assay: Percent inhibition of SW480 cell growth in S phase at 270 nm concentration in FACS cell cycle after 24 hr of treatment; format: functional, Homo sapiens; summary of the method: as §2
SW480 [35] = assay: Percent inhibition of SW480 cell growth in sub G0 phase at 92 nm concentration in FACS cell cycle after 4 hr of treatment; format: functional, Homo sapiens; summary of the method: as §2
SW480 [36] = assay: Percent inhibition of SW480 cell growth in S phase at 0 nm concentration in FACS cell cycle after 24 hr of treatment; format: functional, Homo sapiens; summary of the method: as §2
SW480 [37] = assay: Percent inhibition of SW480 cell growth in G0-G1 phase at 270 nm concentration in FACS cell cycle after 16 hr of treatment; format: functional, Homo sapiens; summary of the method: as §2
[38] = Inhibition ratio of G2 and G1 phase cellular fractions of SW480 cells treated with compound at 270 nM concentration at 16 h; format: functional; summary of the method: as §2
SW480 [39] = assay: Percent inhibition of SW480 cell growth in G2-M phase at 270 nm concentration in FACS cell cycle after 24 h of treatment; format: functional, Homo sapiens; summary of the method: as §2
SW480 [40] = assay: Percent inhibition of SW480 cell growth in S phase at 0 nm concentration in FACS cell cycle after 4 h of treatment; format: functional, Homo sapiens; summary of the method: as §2
SW480 [41] = assay: Percent inhibition of SW480 cell growth in sub G0 phase at 0 nm concentration in FACS cell cycle after 16 hr of treatment; format: functional, Homo sapiens; summary of the method: as §2
SW480 [42] = assay: Percent inhibition of SW480 cell growth in G2-M phase at 0 nm concentration in FACS cell cycle after 16 hr of treatment; format: functional, Homo sapiens; summary of the method: as §2
SW480 [43] = assay: Percent inhibition of SW480 cell growth in S phase at 92 nm concentration in FACS cell cycle after 24 hr of treatment; format: functional, Homo sapiens; summary of the method: as §2
SW480 [44] = assay: Percent inhibition of SW480 cell growth in sub G0 phase at 270 nm concentration in FACS cell cycle after 16 hr of treatment; format: functional, Homo sapiens; summary of the method: as §2
SW480 [45] = assay: Percent inhibition of SW480 cell growth in G0-G1 phase at 270 nm concentration in FACS cell cycle after 4 hr of treatment; format: functional, Homo sapiens; summary of the method: as §2
SW480 [46] = assay: Percent inhibition of SW480 cell growth in G0-G1 phase at 92 nm concentration in FACS cell cycle after 16 hr of treatment; format: functional, Homo sapiens; summary of the method: as §2
SW480 [47] = assay: Percent inhibition of SW480 cell growth in S phase at 270 nm concentration in FACS cell cycle after 4 hr of treatment; format: functional, Homo sapiens; summary of the method: as §2

pIC50 (SW480 [1]): 6.01
pIC50 (MDA-MB-435): 5.90
pIC50 [2]: 7.02
SMILES: COc1cc[nH]c1/C=C1\C(=O)Nc2ccc(F)c(C#C[C@H](CO)NCCO)c21

pIC50 (MDA-MB-435): < 4.52
pIC50 [2]: 6.07
SMILES: COc1cc[nH]c1/C=C1/C(=O)Nc2ccc(F)cc21

pIC50 (SW480 [1]): 6.54
pIC50 (MDA-MB-435): 6.22
pIC50 [2]: 8.40
SMILES: COc1cc[nH]c1/C=C1\C(=O)Nc2ccc(F)c(C#CC3(O)CCOCC3)c21

pIC50 (SW480 [1]): 7.00
pIC50 (MDA-MB-435): 6.46
pIC50 [2]: 8.10
SMILES: CN[C@H](C#Cc1c(F)ccc2c1/C(=C/c1[nH]ccc1OC)C(=O)N2)CO

pIC50 (SW480 [1]): 6.57
pIC50 (MDA-MB-435): 6.49
pIC50 [2]: 8.52
SMILES: COc1cc[nH]c1/C=C1\C(=O)Nc2ccc(F)c(C#C[C@H](N)CO)c21

pIC50 (SW480 [1]): 7.04
pIC50 (MDA-MB-435): 6.96
pIC50 [2]: 8.22
SMILES: COc1cc[nH]c1/C=C1\C(=O)Nc2ccc(F)c(C#CC3(O)CCNCC3)c21.Cl
S (SW480 [3]): 13.82%
G2/M (SW480 [4]): 18.36%
SubG0 (SW480 [5]): 46.86%
SubG0 (SW480 [6]): 11.85%
Ratio [7]: 1.94%
G2/M (SW480 [8]): 21.8%
SubG0 (SW480 [9]): 13.52%
G2/M (SW480 [10]): 38.44%
G0/G1 (SW480 [11]): 52.49%
Ratio [12]: 1.96%
G0/G1 (SW480 [13]): 46.55%
G2/M (SW480 [14]): 18.42%
S (SW480 [15]): 29.14%
SubG0 (SW480 [16]): 14.47%
G0/G1 (SW480 [17]): 50%
G0/G1 (SW480 [18]): 52.41%
Ratio [19]: 1.95%
G0/G1 (SW480 [20]): 54.68%
S (SW480 [21]): 38.61%
Ratio [22]: 1.95%
G0/G1 (SW480 [23]): 49.25%
S (SW480 [24]): 28.43%
Ratio [25]: 1.94%
SubG0 (SW480 [26]): 11.67%
G2/M (SW480 [27]): 15.72%
SubG0 (SW480 [28]): 13.29%
G2/M (SW480 [29]): 15.16%
Ratio [30]: 1.95%
Ratio [31]: 1.96%
Ratio [32]: 1.95%
G2/M (SW480 [33]): 14.89%
S (SW480 [34]): 14.54%
SubG0 (SW480 [35]): 11.17%
S (SW480 [36]): 32.7%
G0/G1 (SW480 [37]): 47.74%
Ratio [38]: 1.94%
G2/M (SW480 [39]): 35.45%
S (SW480 [40]): 32.33%
SubG0 (SW480 [41]): 11.29%
G2/M (SW480 [42]): 14.84%
S (SW480 [43]): 30.15%
SubG0 (SW480 [44]): 43.52%
G0/G1 (SW480 [45]): 43.9%
G0/G1 (SW480 [46]): 55.84%
S (SW480 [47]): 34.26%
